For 33 compounds, IC50 and Activity results are on record in ChEMBL document CHEMBL4364301 (Eur J Med Chem, 2019).

Assay type in all cases: functional
Experiment [1] has as its system DU-145. The experiment can be described thus: Antiproliferative activity against human DU145 cells assessed as reduction in cell growth incubated for 96 hrs by propidium iodide based 2D monolayer assay. Conditions: for IC50: DU-145, 96 h. In outline: (§1)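 After 24 h recovery, compound in medium or medium alone (control wells) was added at 10 half-log concentrations from 0.0032 to 100 µM, in triplicate, with at most 0.3% DMSO. After 96 h, wells were PBS-washed, stained with 7 µg/ml PI and 0.1% Triton X-100, and fluorescence read at 530/620 nm. IC50 came from a 4-parameter fit, geometric mean.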

The subject of experiment [2] is CWR22R. The experiment can be described thus: Antiproliferative activity against human 22Rv1 cells assessed as reduction in cell growth incubated for 96 hrs by propidium iodide based 2D monolayer assay. Conditions: for IC50: 22Rv1, 96 h. In outline: as §1
Experiment [3] deals with LNCaP. In words: Antiproliferative activity against human LNCAP cells assessed as reduction in cell growth incubated for 96 hrs by propidium iodide based 2D monolayer assay. In outline: as §1
The subject of experiment [4] is VCaP. The experiment can be described thus: Antiproliferative activity against human VCaP cells assessed as reduction in cell growth incubated for 96 hrs by propidium iodide based 2D monolayer assay. In outline: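 VCaP cells in RPMI 1640 with 10% FCS at 37 °C, 5% CO2, seeded 4,000–20,000 cells/well and left 24 h before dosing. Compounds from DMSO stocks were diluted in half-log steps in medium, 10 concentrations 0.0032–100 μM, triplicate wells, max 0.3% DMSO. After 96 h, cells were washed, stained with 7 μg/ml propidium iodide plus 0.1% Triton X-100 for 1–2 h at room temperature, and fluorescence read at ex 530/em 620 nm.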

On to `CC(O)(CS(=O)(=O)c1ccc(F)cc1)C(=O)Nc1cccc(S(F)(F)(F)(F)F)c1` (racemic), for which the IC50 in experiment [1] was 48.8 µM; in experiment [2] it was 38.9 µM; in experiment [3], 32.6 µM; in experiment [4] it was 37.9 µM.

On to `CC(O)(CS(=O)(=O)c1ccc(S(F)(F)(F)(F)F)cc1)C(=O)Nc1ccc(C#N)cc1C(F)(F)F` (racemic), for which the IC50 in experiment [1] was determined as 25.6 µM; in experiment [2], 19.4 µM; in experiment [3], 17.8 µM; in experiment [4], 43 µM.

As for `CC(O)(COc1cccc(C(F)(F)C(F)(F)F)c1)C(=O)Nc1cc(C(F)(F)F)cc(C(F)(F)F)c1` (racemic), the IC50 was 8.5 µM in experiment [1], 4.1 µM in experiment [2], 4.4 µM in experiment [3] and 9.5 µM in experiment [4].

For the compound `CC(O)(CS(=O)(=O)c1ccc(S(F)(F)(F)(F)F)cc1)C(=O)Nc1ccc([N+](=O)[O-])cc1C(F)(F)F` (racemic), the IC50 in experiment [1] turned out to be 17.7 µM; in experiment [2], 18.7 µM; in experiment [3] it was 12.5 µM; in experiment [4] it was 28.6 µM.

As for `CC(O)(CS(=O)(=O)c1cccc(S(F)(F)(F)(F)F)c1)C(=O)Nc1ccc([N+](=O)[O-])cc1C(F)(F)F` (racemic), the IC50 in experiment [1] was determined as 100 µM; in experiment [2] it was 100 µM; in experiment [3], 6.5 µM; in experiment [4], 100 µM.

Take `CC(O)(COc1ccc(C#N)c(F)c1)C(=O)Nc1cccc(S(F)(F)(F)(F)F)c1` (racemic): the IC50 in experiment [1] was 74.8 µM; in experiment [2] it was 63.4 µM; in experiment [3], 83.7 µM; in experiment [4], 91.9 µM.

As to `CC(O)(CS(=O)(=O)c1ccccc1OC(F)(F)F)C(=O)Nc1ccc(S(F)(F)(F)(F)F)cc1` (racemic), the IC50 in experiment [1] amounted to 19.5 µM; in experiment [2], 16 µM; in experiment [3] it was 12.7 µM; in experiment [4], 19.9 µM.

On to `CC(O)(CS(=O)(=O)c1cccc(C(F)(F)F)c1)C(=O)Nc1ccc(S(F)(F)(F)(F)F)cc1` (racemic), for which the IC50 in experiment [1] worked out at 31.9 µM; in experiment [2], 23.8 µM; in experiment [3], 21 µM; in experiment [4], 32 µM.

On to `CC(O)(CS(=O)(=O)c1cccc(S(F)(F)(F)(F)F)c1)C(=O)Nc1ccc(S(F)(F)(F)(F)F)cc1` (racemic), for which the IC50 in experiment [1] came to 34 µM; in experiment [2], 39.9 µM; in experiment [3], 31.3 µM; in experiment [4], 24.8 µM.

In the case of `CC(O)(CS(=O)(=O)c1ccc(C(F)(F)F)cc1)C(=O)Nc1ccc(S(F)(F)(F)(F)F)cc1` (racemic), the IC50 came to 29.3 µM in experiment [1], 28.9 µM in experiment [2], 20.7 µM in experiment [3] and 27.7 µM in experiment [4].

In the case of `CC(O)(COc1ccc(C#N)cc1C(F)(F)F)C(=O)Nc1cccc(S(F)(F)(F)(F)F)c1` (racemic), the 50% inhibitory concentration (IC50) in experiment [1] came out at 22.8 µM; in experiment [2], 18.3 µM; in experiment [3] it was 16.4 µM; in experiment [4], 30.6 µM.

For the compound `CC(O)(COc1cccc(C(F)(F)C(F)(F)F)c1)C(=O)Nc1ccc(C(F)(F)F)cc1` (racemic), the IC50 in experiment [1] worked out at 7.6 µM; in experiment [2], 3.6 µM; in experiment [3], 3.9 µM; in experiment [4] it was 8.1 µM.

As to `CC(O)(CS(=O)(=O)c1ccc(OC(F)(F)F)cc1)C(=O)Nc1cccc(S(F)(F)(F)(F)F)c1` (racemic), the IC50 in experiment [1] is 35.6 µM; in experiment [2], 31.2 µM; in experiment [3], 10.7 µM; in experiment [4] it was 15.1 µM.

With `CC(O)(CS(=O)(=O)c1cccc(C(F)(F)F)c1)C(=O)Nc1cccc(S(F)(F)(F)(F)F)c1` (racemic), the half-maximal inhibitory concentration (IC50) came out at 37.3 µM in experiment [1], 24.6 µM in experiment [2], 21.8 µM in experiment [3] and 35.5 µM in experiment [4].

For `CC(O)(CS(=O)(=O)c1ccc(S(F)(F)(F)(F)F)cc1)C(=O)Nc1cccc(S(F)(F)(F)(F)F)c1` (racemic), the IC50 was 17.4 µM in experiment [1], 12.3 µM in experiment [2], 11.7 µM in experiment [3] and 17.2 µM in experiment [4].

For the compound `CC(O)(CS(=O)(=O)c1cc(C(F)(F)F)cc(C(F)(F)F)c1)C(=O)Nc1cccc(S(F)(F)(F)(F)F)c1` (racemic), the IC50 worked out at 13.7 µM in experiment [1], 9.3 µM in experiment [2], 9.7 µM in experiment [3] and 10.4 µM in experiment [4].

Regarding `CC(O)(CS(=O)(=O)c1ccc(S(F)(F)(F)(F)F)cc1)C(=O)Nc1ccc([N+](=O)[O-])c(C(F)(F)F)c1` (racemic), the IC50 in experiment [1] came out at 17.7 µM; in experiment [2], 14.7 µM; in experiment [3], 10 µM; in experiment [4], 19.2 µM.

Consider `CC(O)(CS(=O)(=O)c1ccccc1C(F)(F)F)C(=O)Nc1cccc(S(F)(F)(F)(F)F)c1` (racemic), for which the IC50 in experiment [1] came to 27.3 µM; in experiment [2], 27.7 µM; in experiment [3], 24.9 µM; in experiment [4] it was 40.8 µM.

For `CC(O)(CS(=O)(=O)c1ccc(OC(F)(F)F)cc1)C(=O)Nc1ccc(S(F)(F)(F)(F)F)cc1` (racemic), the IC50 turned out to be 39.3 µM in experiment [1], 51.9 µM in experiment [2], 92.8 µM in experiment [3] and 95.8 µM in experiment [4].

Consider `CC(O)(CS(=O)(=O)c1ccccc1C(F)(F)F)C(=O)Nc1ccc(S(F)(F)(F)(F)F)cc1` (racemic), for which the IC50 in experiment [1] was determined as 29.4 µM; in experiment [2], 17.4 µM; in experiment [3], 10.8 µM; in experiment [4] it was 23.8 µM.

As for `CC(O)(CS(=O)(=O)c1cc(C(F)(F)F)cc(C(F)(F)F)c1)C(=O)Nc1ccc(S(F)(F)(F)(F)F)cc1` (racemic), the 50% inhibitory concentration (IC50) in experiment [1] was found to be 24.4 µM; in experiment [2], 12.7 µM; in experiment [3], 13.3 µM; in experiment [4], 15.8 µM.

On to `CC(O)(CS(=O)(=O)c1cccc(S(F)(F)(F)(F)F)c1)C(=O)Nc1ccc([N+](=O)[O-])c(C(F)(F)F)c1` (racemic), for which the IC50 turned out to be 17.2 µM in experiment [1], 14.8 µM in experiment [2], 13.8 µM in experiment [3] and 24.6 µM in experiment [4].

In the case of `CC(O)(CS(=O)(=O)c1ccc(S(F)(F)(F)(F)F)cc1)C(=O)Nc1ccc(S(F)(F)(F)(F)F)cc1` (racemic), the IC50 in experiment [1] was determined as 28.9 µM; in experiment [2], 17.3 µM; in experiment [3] it was 29.2 µM; in experiment [4] it was 15.7 µM.

`CC(O)(COc1cc(C(F)(F)F)cc(C(F)(F)F)c1)C(=O)Nc1cccc(C(F)(F)C(F)(F)F)c1` (racemic): the IC50 was determined as 9.8 µM in experiment [1], 4.5 µM in experiment [2], 4.7 µM in experiment [3] and 8 µM in experiment [4].

For the compound `CC(O)(COc1cccc(S(F)(F)(F)(F)F)c1)C(=O)Nc1ccc(C(F)(F)F)cc1` (racemic), the concentration for half-maximal inhibition (IC50) in experiment [1] amounted to 21 µM; in experiment [2], 15.8 µM; in experiment [3] it was 12.8 µM; in experiment [4], 23.8 µM.

`CC(O)(CS(=O)(=O)c1cccc(S(F)(F)(F)(F)F)c1)C(=O)Nc1cccc(S(F)(F)(F)(F)F)c1` (racemic): the IC50 in experiment [1] is 29.4 µM; in experiment [2] it was 15.4 µM; in experiment [3] it was 11.7 µM; in experiment [4], 19 µM.

Turning to `CC(O)(CS(=O)(=O)c1cccc(OC(F)(F)F)c1)C(=O)Nc1ccc(S(F)(F)(F)(F)F)cc1` (racemic), the IC50 in experiment [1] came to 26.5 µM; in experiment [2], 22.4 µM; in experiment [3], 21.7 µM; in experiment [4], 23.7 µM.

With `CC(O)(COc1ccc(S(F)(F)(F)(F)F)cc1)C(=O)Nc1ccc(C(F)(F)F)cc1` (racemic), the IC50 in experiment [1] was 27.4 µM; in experiment [2], 12.9 µM; in experiment [3], 11.7 µM; in experiment [4] it was 14.7 µM.

Consider `CC(O)(CS(=O)(=O)c1ccc(F)cc1)C(=O)Nc1ccc(S(F)(F)(F)(F)F)cc1` (racemic), for which the IC50 in experiment [1] is 27.7 µM; in experiment [2], 20.6 µM; in experiment [3] it was 18.2 µM; in experiment [4] it was 34.2 µM.

In the case of `CC(O)(CS(=O)(=O)c1cccc(OC(F)(F)F)c1)C(=O)Nc1cccc(S(F)(F)(F)(F)F)c1` (racemic), the IC50 was 31.5 µM in experiment [1], 20.1 µM in experiment [2], 15.1 µM in experiment [3] and 20.2 µM in experiment [4].

On to `CC(O)(CS(=O)(=O)c1cccc(S(F)(F)(F)(F)F)c1)C(=O)Nc1ccc(C#N)cc1C(F)(F)F` (racemic), for which the IC50 in experiment [1] came out at 22.1 µM; in experiment [2], 14.3 µM; in experiment [3] it was 12.9 µM; in experiment [4], 20.8 µM.

With `CC(O)(CS(=O)(=O)c1ccccc1OC(F)(F)F)C(=O)Nc1cccc(S(F)(F)(F)(F)F)c1` (racemic), the IC50 in experiment [1] is 29.1 µM; in experiment [2], 17.1 µM; in experiment [3], 9 µM; in experiment [4] it was 13.9 µM.

On to `CC(O)(CS(=O)(=O)c1ccc(F)cc1)C(=O)Nc1ccc(C#N)c(C(F)(F)F)c1` (racemic) [BICALUTAMIDE], for which the Activity entry in experiment [1], in experiment [2], in experiment [3] and in experiment [4] was “Dose-dependent effect” in each case.
